According to publication PMC3715055 (Science translational medicine, 2012):

Key:
SERCA pump [1] = target: T1, SERCA pump (Oryctolagus cuniculus, UniProt P04191); assay: SERCA pump assay with skeletal muscle microsomes; assay type: biochemical, rabbit; settings: broken cell microsomal studies
[2] = system: TSU human bladder cancer cells; assay: Clonal survival assay, PSMA-negative TSU cells, 72-hour exposure; assay type: cell-based; settings: human cancer cell lines (Fig. 3A: TSU)
How it was run: (§1)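 Clonal survival assays used PSMA-negative TSU bladder and PSMA-positive LNCaP prostate cancer cells exposed to test compounds for 72 hours. IC50 was the concentration inhibiting proliferation by 50%. Assays were run in triplicate and reported as mean ± SE.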

[3] = system: LNCaP human prostate cancer cells; assay: Clonal survival assay, PSMA-positive LNCaP cells, 72-hour exposure; assay type: cell-based; settings: human cancer cell lines (Fig. 3A: LNCaP)
How it was run: as §1

TSU cells = assay: Intracellular free calcium in fura-2-loaded TSU cells; assay type: cell-based, human; settings: PSMA-nonproducing TSU cells
[4] = Biodistribution in CWR22R-H-bearing castrated mice; assay type: in vivo, mouse
How it was run: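 Castrated mice carried CWR22R-H tumours started s.c. from 10 mg minced tumour in Matrigel. Five mice received one 56 mg/kg dose of test compound. Tumour, liver, kidney, skeletal muscle and brain were harvested 5 days later. Test compound and its PSMA cleavage products were measured in tissue by LC-MS. Tumour levels were compared with other tissues by Student's t test.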

[5] = Biodistribution in MCF-7 tumor-bearing mice; assay type: in vivo, mouse
SERCA pump [6] = target: T1, SERCA pump; assay: Intrinsic fluorescence binding competition on SERCA; settings: intrinsic fluorescent studies
[7] = system: PC-3 human prostate cancer cells; assay: Clonal survival of PC-3 cells after repeated exposure; assay type: cell-based; settings: 11 cycles of repeat exposure and clonal expansion, 500 nM
[8] = BALB/c mice; cited from earlier work
[9] = Dose-finding / maximum tolerated dose in mice; assay type: in vivo, mouse; settings: for maximally tolerated dose: × 3 doses
[10] = system: LNCaP human prostate cancer xenografts; assay: LNCaP xenograft efficacy in intact mice; assay type: in vivo, mouse; settings: for treated-to-control tumor volume (T/C) ratio: maximally tolerated dose × 3
How it was run: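 Six-week-old male nude mice were inoculated in the flank with 2 × 10^6 LNCaP cells in Matrigel. Test compound was given i.v. at 56 mg/kg on days 0, 1 and 2. The docetaxel comparator was dosed on days 0, 2 and 5. Tumour volume was followed for 30 days against untreated mice by Student's t test. T/C was the treated-to-control tumour volume ratio.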

Fc-PSMA = Fc-PSMA (Homo sapiens, UniProt Q04609); assay: PSMA prodrug hydrolysis with Fc-PSMA; assay type: biochemical; settings: incubation with Fc-PSMA
How it was run: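 Enzyme activity was confirmed beforehand by 3H-NAAG hydrolysis. Aliquots taken over time were analysed by HPLC with 0.1% TFA in water and acetonitrile, 40–100% B over 25 min. Products were identified by co-elution and confirmed by MS. Human plasma and other purified proteases at equimolar level were also tested.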

[11] = Stability to hydrolysis in human plasma; assay type: in vitro ADME
other purified proteases = assay: Hydrolysis by other purified proteases; assay type: biochemical; settings: equimolar concentrations of other proteases
LNCaP cells = assay: Growth inhibition of LNCaP cells with or without PSMA inhibitor PMPA; assay type: cell-based, human; settings: 48-hour exposure, PMPA 10 μM
[12] = system: MDA-PCa2b human prostate cancer xenografts; assay: MDA-PCa2b xenograft efficacy in intact mice; assay type: in vivo, mouse
How it was run: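 Six-week-old male nude mice carried flank MDA-PCa2b tumours from 2 × 10^6 cells in Matrigel. Test compound was given i.v. at 56 mg/kg on 3 consecutive days. Tumour volume was followed for ≥30 days against untreated controls by Student's t test. Tumours harvested 4 days after the last dose had H&E staining and nuclear AR immunostaining with rabbit polyclonal anti-AR antibody.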

[13] = system: CWR22R-H human prostate cancer xenografts; assay: CWR22R-H xenograft efficacy in castrated mice; assay type: in vivo, mouse; settings: single 3-day course, 56 mg/kg × 3, out to ≥30 days
How it was run: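 Castrated mice had CWR22R-H xenografts from s.c. minced tumour (10 mg) in Matrigel. Three consecutive daily i.v. doses of 56 mg/kg were given on days 0, 1 and 2. Tumour volume was followed for ≥30 days against untreated controls by Student's t test. Body weight was recorded.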

[14] = system: MCF-7 human breast cancer xenografts; assay: MCF-7 xenograft efficacy in female nude mice; assay type: in vivo, mouse; settings: for T/C ratio: day 21
How it was run: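 Female nude mice with s.c. estrogen pellets carried flank tumours from 2 × 10^6 MCF-7 cells. Mice received one, two or three daily doses of 56 mg/kg test compound. Tumour volume and body weight were followed against untreated controls by Student's t test. Xenografts had histology 6 days after two doses. ER was stained with an ERα mAb. T/C was treated-to-control tumour volume.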

[15] = system: TSU human bladder cancer xenografts; assay: TSU xenograft efficacy; assay type: in vivo, mouse; settings: more intensive treatment schedule
[16] = Body weight of xenograft-bearing mice; assay type: in vivo, mouse; settings: 56 mg/kg × 3, by 5 to 7 days after therapy, baseline by days 14 to 21
[17] = Single-dose pharmacokinetics in BALB/c mice; assay type: in vivo, mouse; settings: single dose of 67 mg/kg
How it was run: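 Wild-type BALB/c mice received a single i.v. dose of 67 mg/kg. Groups of three mice were sampled at time points over 24 hours. Plasma test compound and its 12ADTβAsp cleavage product were quantified by LC-MS/MS. Analysis was noncompartmental, with a semilog regression trend line.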

[18] = GLP toxicology in cynomolgus monkey; assay type: in vivo
How it was run: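 Toxicology was done in cynomolgus monkeys of both sexes at 10 mg/kg, with vehicle-treated controls. Necropsy was on day 33 and examined lymph nodes, spleen and thymus histologically. Splenic/body weight and thymus/body weight ratios were compared with vehicle animals, three per sex.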

GLP toxicology in rat = assay type: in vivo
[19] = Phase 1 clinical trial pharmacokinetics; assay type: in vivo, human
How it was run: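 Eighteen advanced cancer patients in a phase 1 dose-escalation trial received a 1-hour i.v. infusion at 1.2 to 40 mg/m2. Serum concentrations were followed over 24 hours. Analysis was noncompartmental. AUC0–∞ used the linear trapezoidal method and t1/2 the log-linear terminal slope. Dose proportionality was assessed from AUC across doses.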

[20] = Pharmacokinetics in monkey toxicological studies; assay type: in vivo; settings: serum, intravenous
How it was run: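 Male and female monkeys received a single 1-hour treatment at 1 to 10 mg/kg. Serum levels of test compound were followed over 24 hours. Analysis was noncompartmental. Terminal half-life came from the terminal slope of a log-linear concentration–time plot.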

[21] = MCF-7, 5 days after single dose of G202 56 mg/kg

T1 sequence (P04191 whole entry): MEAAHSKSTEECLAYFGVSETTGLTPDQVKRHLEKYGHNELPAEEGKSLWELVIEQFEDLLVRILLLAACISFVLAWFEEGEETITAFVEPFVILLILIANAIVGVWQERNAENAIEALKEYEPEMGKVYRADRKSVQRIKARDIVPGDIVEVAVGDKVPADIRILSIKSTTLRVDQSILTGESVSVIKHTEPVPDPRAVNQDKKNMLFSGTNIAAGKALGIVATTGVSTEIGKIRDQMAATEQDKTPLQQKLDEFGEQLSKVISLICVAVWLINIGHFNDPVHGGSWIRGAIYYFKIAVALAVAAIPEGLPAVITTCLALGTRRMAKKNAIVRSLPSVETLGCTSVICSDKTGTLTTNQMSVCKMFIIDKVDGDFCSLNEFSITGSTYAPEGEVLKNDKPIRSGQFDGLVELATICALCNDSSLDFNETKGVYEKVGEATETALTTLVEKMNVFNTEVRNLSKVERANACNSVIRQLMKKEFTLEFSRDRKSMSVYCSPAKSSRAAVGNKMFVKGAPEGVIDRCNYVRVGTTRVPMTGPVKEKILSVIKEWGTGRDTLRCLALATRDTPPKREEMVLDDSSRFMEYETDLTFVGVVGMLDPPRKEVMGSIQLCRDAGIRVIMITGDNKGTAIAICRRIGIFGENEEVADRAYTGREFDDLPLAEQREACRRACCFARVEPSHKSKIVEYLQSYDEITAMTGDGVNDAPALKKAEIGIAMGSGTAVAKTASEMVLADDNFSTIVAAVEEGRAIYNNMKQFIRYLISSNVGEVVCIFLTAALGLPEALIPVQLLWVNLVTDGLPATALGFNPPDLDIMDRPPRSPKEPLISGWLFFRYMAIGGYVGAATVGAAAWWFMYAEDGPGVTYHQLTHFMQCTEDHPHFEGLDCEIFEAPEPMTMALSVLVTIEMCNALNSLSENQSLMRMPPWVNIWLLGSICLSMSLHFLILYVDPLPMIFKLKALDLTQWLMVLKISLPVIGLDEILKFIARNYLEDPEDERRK
Sequence of Fc-PSMA (Q04609 44-750 limits assumed): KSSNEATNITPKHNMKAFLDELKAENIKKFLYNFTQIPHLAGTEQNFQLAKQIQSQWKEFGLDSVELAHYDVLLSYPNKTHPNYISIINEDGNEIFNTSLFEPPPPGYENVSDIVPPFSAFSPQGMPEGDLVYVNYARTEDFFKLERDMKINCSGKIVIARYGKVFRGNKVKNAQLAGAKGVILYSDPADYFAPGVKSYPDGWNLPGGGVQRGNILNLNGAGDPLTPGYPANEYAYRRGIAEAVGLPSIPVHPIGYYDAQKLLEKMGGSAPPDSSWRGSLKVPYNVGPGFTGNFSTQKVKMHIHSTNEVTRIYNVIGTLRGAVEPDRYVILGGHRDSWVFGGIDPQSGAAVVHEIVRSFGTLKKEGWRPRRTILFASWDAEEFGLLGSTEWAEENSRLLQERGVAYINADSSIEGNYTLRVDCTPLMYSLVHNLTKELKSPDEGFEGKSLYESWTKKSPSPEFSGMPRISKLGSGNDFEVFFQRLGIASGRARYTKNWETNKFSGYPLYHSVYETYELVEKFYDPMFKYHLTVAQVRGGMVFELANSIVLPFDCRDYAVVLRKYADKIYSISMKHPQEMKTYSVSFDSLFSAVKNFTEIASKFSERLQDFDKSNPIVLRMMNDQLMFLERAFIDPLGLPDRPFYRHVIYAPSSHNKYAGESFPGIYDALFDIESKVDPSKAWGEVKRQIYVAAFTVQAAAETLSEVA

Q: For `C/C=C(/C)C(=O)O[C@H]1C(C)=C2[C@H]([C@@H]1OC(=O)CCCCCCC)[C@@](C)(OC(C)=O)C[C@H](OC(=O)CCCCCCCCCCCNC(=O)C[C@H](N)C(=O)O)[C@@]1(O)[C@H]2OC(=O)[C@@]1(C)O` [12ADTβAsp], which “potency at inhibiting the SERCA pump compared with TG” value (SERCA pump [1]) is on record?
A: as potent at inhibiting the SERCA pump in broken cell microsomal studies as was TG

Q: What about the “cytotoxic potency compared with TG” value [2] of the same molecule?
A: comparable to those of TG

Q: What about the “cytotoxic potency compared with TG” value [3] of the same molecule?
A: comparable to those of TG

Q: What about the “maximal elevation in intracellular Ca2+” value (TSU cells; 200 nM) of the same molecule?
A: up to 400 nM

Q: And the “accumulation in tumor tissue” value ([4]; 5 days after single dose of G202 56 mg/kg, CWR22R-H tumor)?
A: micromolar levels

Q: And the “fold higher amount in tumor tissue compared to normal brain” value ([4]; CWR22R-H, after G202 56 mg/kg)?
A: 354 fold

Q: And the “fold higher amount in tumor tissue compared to normal kidney” value ([4]; CWR22R-H, after G202 56 mg/kg)?
A: 15 fold

Q: What about the “fold higher amount in tumors than in kidney” value [5, 21] of the same molecule?
A: 3.5 fold

Q: What about the “fold higher amount in tumors than in skeletal muscle” value [5, 21] of the same molecule?
A: 1.6 fold

Q: What about the “tumor concentration relative to that in CWR22R-H xenografts” value ([5]; MCF-7 versus CWR22R-H) of the same molecule?
A: 1/10

Q: And the “binding competition with cyclopiazonic acid (CPA)” value (SERCA pump [6])?
A: competitively affect the binding of each other

Q: Which results are given for `C/C=C(/C)C(=O)O[C@H]1C(C)=C2[C@H]([C@@H]1OC(=O)CCCCCCC)[C@@](C)(OC(C)=O)C[C@H](OC(=O)CCC)[C@@]1(O)[C@H]2OC(=O)[C@@]1(C)O` [TG, thapsigargin]?
A: clonal survival after repeated exposure [7]: no change in clonal survival; lethal dose for 100% of the test population (LD100) [8]: 0.2 mg/kg

Q: Which maximally tolerated dose [9] does the source give for `CC(=O)O[C@@]12CO[C@@H]1C[C@H](O)[C@@]1(C)C(=O)[C@H](O)C3=C(C)[C@@H](OC(=O)[C@H](O)[C@@H](NC(=O)OC(C)(C)C)c4ccccc4)C[C@@](O)([C@@H](OC(=O)c4ccccc4)[C@H]21)C3(C)C` [docetaxel, reference compound] here?
A: 0.39 µmol

Q: And the “treated-to-control tumor volume (T/C) ratio” value [10]?
A: 0.63

Q: For `C/C=C(/C)C(=O)O[C@H]1C(C)=C2[C@H]([C@@H]1OC(=O)CCCCCCC)[C@@](C)(OC(C)=O)C[C@H](OC(=O)CCCCCCCCCCCNC(=O)C[C@H](N)C(=O)N[C@@H](CCC(=O)N[C@@H](CCC(=O)N[C@@H](CCC(=O)N[C@@H](CCC(=O)O)C(=O)O)C(=O)O)C(=O)O)C(=O)O)[C@@]1(O)[C@H]2OC(=O)[C@@]1(C)O` [G202, 12ADTβAsp-GluγGluγGluγGlu], which “hydrolysis by PSMA” value (Fc-PSMA) is on record?
A: efficiently hydrolyzed by PSMA

Q: And the “stability to hydrolysis in human plasma” value [11]?
A: completely stable to hydrolysis in human plasma

Q: And the “hydrolysis by other purified proteases” value (other purified proteases)?
A: not appreciably hydrolyzed

Q: What about the “increase in intracellular calcium” value (TSU cells; 5 mM (25-fold higher concentration)) of the same molecule?
A: no appreciable increase in intracellular calcium

Q: What about the “growth inhibition of LNCaP cells on addition of PMPA” value (LNCaP cells) of the same molecule?
A: could be blocked

Q: And the bone marrow toxicity ([9]; mouse toxicology studies)?
A: no bone marrow toxicity

Q: What about the MTD ([9]; mouse, in vivo, iv) of the same molecule?
A: 112 mg/kg

Q: And the “mortality of treated animals” value ([9]; up to three consecutive daily doses of 56 mg/kg (1 μmol/dose))?
A: < 10%

Q: And the “maximally tolerated single intravenous dose” value ([9]; wild-type mice)?
A: 2 μmol/dose

Q: And the “TG molar equivalents deliverable systemically compared to TG alone” value ([9]; without significant host toxicity)?
A: > 150 fold

Q: What about the maximally tolerated dose [9] of the same molecule?
A: 1.0 µmol

Q: And the “treated-to-control tumor volume (T/C) ratio” value [10]?
A: 0.15

Q: And the “average regression of xenografts” value ([10]; single 3-day course, 56 mg/kg × 3, over a 30-day period)?
A: ~50%

Q: And the “androgen receptor (AR) expression in tumors” value ([12]; 4 days after 56 mg/kg × 3)?
A: marked down-regulation of AR expression

Q: What about the antitumor effect ([12]; single 3-day course, 56 mg/kg × 3, out to ≥30 days) of the same molecule?
A: Significant antitumor effects

Q: And the antitumor effect [13]?
A: Significant antitumor effects

Q: And the “T/C ratio at 3 weeks after treatment” value ([14]; MCF-7)?
A: 0.05

Q: And the “effect on tumor growth” value ([14]; single dose 56 mg/kg on 1 day)?
A: tumor growth delay

Q: What about the T/C ratio ([14]; three consecutive doses of 56 mg/kg) of the same molecule?
A: 0.06 ± 0.005

Q: What about the T/C ratio ([14]; two consecutive doses of 56 mg/kg) of the same molecule?
A: 0.05 ± 0.006

Q: And the “effect on tumor growth” value ([14]; two daily doses of 56 mg/kg, out to 30 days, all treated animals)?
A: sustained tumor regression

Q: What about the “estrogen receptor (ER) expression in tumors” value ([14]; two doses of 56 mg/kg, nadir 3 days after the last dose) of the same molecule?
A: down-regulation of the estrogen receptor

Q: What about the “T/C ratio at 3 weeks after treatment” value [15] of the same molecule?
A: 0.32

Q: And the “maximum body weight loss” value [16]?
A: about 15%

Q: What about the “fraction of dose converted in the circulation to 12ADTβAsp” value [17] of the same molecule?
A: Less than 1%

Q: And the “amount detected in the brain” value ([4]; mouse biodistribution studies)?
A: low amounts

Q: And the “animals with lymphoid depletion of lymph nodes” value ([18]; 10 mg/kg)?
A: five of six

Q: And the “animals with lymphoid depletion of spleen” value ([18]; 10 mg/kg)?
A: five of six

Q: What about the “increase of splenic ratio” value ([18]; female monkeys, 10 mg/kg) of the same molecule?
A: 25%

Q: What about the “decrease of splenic/body weight ratio versus vehicle” value ([18]; male monkeys, 10 mg/kg) of the same molecule?
A: 44%

Q: And the “decrease of thymus/body weight ratio versus vehicle” value ([18]; male monkeys, 10 mg/kg)?
A: 67%

Q: And the bone marrow toxicity ([18]; monkey toxicology studies)?
A: no bone marrow toxicity

Q: And the brain pathology ([18]; six monkeys, three consecutive doses of 10 mg/kg)?
A: within normal limits

Q: What about the brain pathology (GLP toxicology in rat; rat pathological studies) of the same molecule?
A: lack of toxicity to the brain

Q: And the renal toxicity (GLP toxicology in rat; rat toxicological studies)?
A: transient reversible renal toxicity

Q: What about the bone marrow toxicity (GLP toxicology in rat; rat toxicology studies) of the same molecule?
A: no bone marrow toxicity

Q: And the “predicted increase of AUC for a doubling in dose” value ([19]; first six dose cohorts, 1.2 to 40 mg/m^2)?
A: 2.23 fold

Q: What about the “terminal half-life in patients relative to monkey” value ([19]; human versus monkey) of the same molecule?
A: ~1.5 fold

Q: What about the half-life ([19]; human, serum, intravenous) of the same molecule?
A: 15.1 h

Q: What about the half-life [20] of the same molecule?
A: 9.7 h
